Data set [1] addresses T1, Potassium voltage-gated channel subfamily KQT member 2 (Homo sapiens, UniProt O43526). As to the kind of experiment: Activation of human Kv7.2 expressed in CHO cells assessed as increase in current amplitude at 10 uM measured at holding potential of -40 mV by whole cell patch clamp electrophysiology assay relative to control. Format: cell-based. The gist of the method:
(§1)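 CHO cells transiently co-transfected (Lipofectamine 2000, 4 μg total cDNA, EGFP marker) with human channel cDNA in pcDNA3.1, recorded 24 h later. Whole-cell patch clamp at 20–22°C, 3–5 MΩ pipettes, perfused extracellular solution pH 7.4. Held at −80 mV; 3-s ramps −80 to +20 mV ± 10 μM drug. Current at −40 mV with vs without drug expressed as ratio; ≥3 cells from ≥2 transfections, mean ± SEM.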
On the technique in general: The patch-clamp technique gives a direct electrical read-out from membranes.

In data set [2] the target is T1, Potassium voltage-gated channel subfamily KQT member 2. As to the kind of experiment: Activation of human Kv7.2 expressed in CHO cells assessed as maximal steady-state increase in current amplitude at 10 uM measured after 200 secs at holding potential of -40 mV by whole cell patch clamp electrophysiology assay. Format: cell-based.
Data set [3] shares this target. As to the kind of experiment: Activation of human Kv7.2 expressed in CHO cells assessed as increase in maximal channel conductance at 0.03 uM in constant voltage pulses by whole cell patch clamp electrophysiology assay. Format: cell-based. The essentials:
(§2)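 Transiently transfected CHO cells (human Kv7.2 cDNA in pcDNA3.1, EGFP marker), recorded 24 h post-transfection by whole-cell patch clamp at 20–22°C; extracellular solution in mM 138 NaCl, 2 CaCl₂, 5.4 KCl, 1 MgCl₂, 10 glucose, 10 HEPES, pH 7.4. Constant voltage pulses before and after 0.03 μM compound; conductance/voltage curves fitted to double Boltzmann for V1/2 and maximal conductance.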

Data set [4] has the same target. The experiment in a line: Activation of human Kv7.2 expressed in CHO cells assessed as half-activation voltage at 0.03 uM in constant voltage pulse by whole cell patch clamp electrophysiology assay (reference value: -38.2 +/- 2 mV). It counts as cell-based. The essentials: as §2
For data set [5], the system named is Potassium voltage-gated channel subfamily KQT member 2 (Homo sapiens), O43526 [W236L]. The experiment in a line: Activation of human Kv7.2 W236L mutant expressed in CHO cells assessed as channel current amplitude at 10 uM measured at holding potential of -40 mV by whole cell patch clamp electrophysiology assay. Format: cell-based. The essentials: as §1
Potassium voltage-gated channel subfamily KQT member 2 (Homo sapiens), O43526 [W236L], sequence (O43526 whole entry W236L): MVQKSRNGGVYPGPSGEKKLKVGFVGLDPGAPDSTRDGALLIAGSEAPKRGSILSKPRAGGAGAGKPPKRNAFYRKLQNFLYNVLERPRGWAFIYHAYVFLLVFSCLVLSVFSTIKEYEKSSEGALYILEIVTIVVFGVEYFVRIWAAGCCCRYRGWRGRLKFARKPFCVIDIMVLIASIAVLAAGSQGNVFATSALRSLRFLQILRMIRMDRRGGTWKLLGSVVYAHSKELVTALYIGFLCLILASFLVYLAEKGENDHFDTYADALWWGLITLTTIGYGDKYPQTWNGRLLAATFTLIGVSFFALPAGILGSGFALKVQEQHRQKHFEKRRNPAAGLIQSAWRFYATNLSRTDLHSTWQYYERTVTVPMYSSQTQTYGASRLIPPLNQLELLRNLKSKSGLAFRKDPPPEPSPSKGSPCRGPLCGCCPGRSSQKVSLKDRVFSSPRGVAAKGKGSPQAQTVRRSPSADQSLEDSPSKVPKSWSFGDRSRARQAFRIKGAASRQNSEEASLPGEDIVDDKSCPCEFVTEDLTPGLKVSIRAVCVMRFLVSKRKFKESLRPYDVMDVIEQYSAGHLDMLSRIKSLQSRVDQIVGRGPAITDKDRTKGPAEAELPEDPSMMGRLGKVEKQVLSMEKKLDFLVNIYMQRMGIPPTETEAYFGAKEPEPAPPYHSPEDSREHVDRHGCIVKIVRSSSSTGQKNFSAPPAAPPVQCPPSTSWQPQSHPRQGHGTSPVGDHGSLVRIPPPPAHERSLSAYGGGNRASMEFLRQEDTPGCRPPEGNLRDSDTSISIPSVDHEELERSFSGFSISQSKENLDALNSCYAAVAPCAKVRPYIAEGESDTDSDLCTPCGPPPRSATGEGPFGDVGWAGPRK
The test system of data set [6] is Potassium voltage-gated channel subfamily KQT member 2 (Homo sapiens), O43526 [F168L]. As to the kind of experiment: Activation of ICA-insensitive human Kv7.2 F168L mutant expressed in CHO cells assessed as increase in channel current amplitude at 10 uM measured at holding potential of -40 mV by whole cell patch clamp electrophysiology assay. It counts as cell-based. The gist of the method: as §1
Potassium voltage-gated channel subfamily KQT member 2 (Homo sapiens), O43526 [F168L], sequence (O43526 whole entry F168L): as the sequence (O43526 whole entry W236L) above, with F168L, L236W counted along it

For data set [7], the target named is T1, Potassium voltage-gated channel subfamily KQT member 2. The experiment in a line: Activation of human Kv7.2 expressed in CHO cells assessed as delta V at 10 uM by whole cell patch clamp electrophysiology assay. Format: cell-based. The essentials: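 Human Kv7.2 transiently expressed in CHO cells; whole-cell recordings at room temperature (20–22°C), pH 7.4 extracellular solution. 3-s ramps from −80 to +20 mV with 0.01–10 μM drug. ΔV taken as shift of the potential where current reaches 20% of peak, drug vs control, plotted against log concentration. Four-parameter logistic fit gives EC50; mean ± SD of ≥3 experiments.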

The target in data set [8] is T2, Potassium voltage-gated channel subfamily KQT member 3 (Homo sapiens) (UniProt O43525).
T2 sequence (whole entry): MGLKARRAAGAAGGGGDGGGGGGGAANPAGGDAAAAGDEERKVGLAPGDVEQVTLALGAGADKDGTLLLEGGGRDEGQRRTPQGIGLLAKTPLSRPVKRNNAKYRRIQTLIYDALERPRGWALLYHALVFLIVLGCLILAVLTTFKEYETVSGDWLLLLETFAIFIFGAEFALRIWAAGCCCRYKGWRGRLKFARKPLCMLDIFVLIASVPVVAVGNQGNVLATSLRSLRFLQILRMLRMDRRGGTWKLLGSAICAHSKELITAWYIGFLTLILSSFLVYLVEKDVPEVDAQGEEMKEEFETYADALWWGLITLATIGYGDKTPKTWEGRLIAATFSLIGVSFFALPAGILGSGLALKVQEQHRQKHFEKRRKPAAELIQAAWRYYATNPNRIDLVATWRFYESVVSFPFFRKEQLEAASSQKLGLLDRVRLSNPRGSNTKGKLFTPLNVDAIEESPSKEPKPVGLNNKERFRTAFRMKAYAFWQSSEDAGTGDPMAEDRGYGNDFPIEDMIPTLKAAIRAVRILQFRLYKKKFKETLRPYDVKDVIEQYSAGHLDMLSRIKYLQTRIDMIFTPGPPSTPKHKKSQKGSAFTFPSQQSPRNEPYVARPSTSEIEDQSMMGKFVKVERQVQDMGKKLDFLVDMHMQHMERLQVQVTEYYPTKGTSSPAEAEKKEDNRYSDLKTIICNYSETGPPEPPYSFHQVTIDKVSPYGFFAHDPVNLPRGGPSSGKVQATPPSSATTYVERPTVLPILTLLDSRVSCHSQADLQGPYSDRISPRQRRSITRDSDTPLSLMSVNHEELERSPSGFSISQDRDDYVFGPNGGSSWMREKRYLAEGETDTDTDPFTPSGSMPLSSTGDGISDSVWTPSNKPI
The experiment in a line: Activation of human Kv7.3 expressed in CHO cells assessed as delta V at 30 uM by whole cell patch clamp electrophysiology assay. It counts as cell-based.

For data set [9], the target named is Potassium voltage-gated channel subfamily KQT member 5 (Homo sapiens, UniProt Q9NR82). As to the kind of experiment: Activation of human Kv7.5 expressed in CHO cells assessed as delta V at 10 uM by whole cell patch clamp electrophysiology assay. Format: cell-based.
Potassium voltage-gated channel subfamily KQT member 5, sequence (Q9NR82 whole entry): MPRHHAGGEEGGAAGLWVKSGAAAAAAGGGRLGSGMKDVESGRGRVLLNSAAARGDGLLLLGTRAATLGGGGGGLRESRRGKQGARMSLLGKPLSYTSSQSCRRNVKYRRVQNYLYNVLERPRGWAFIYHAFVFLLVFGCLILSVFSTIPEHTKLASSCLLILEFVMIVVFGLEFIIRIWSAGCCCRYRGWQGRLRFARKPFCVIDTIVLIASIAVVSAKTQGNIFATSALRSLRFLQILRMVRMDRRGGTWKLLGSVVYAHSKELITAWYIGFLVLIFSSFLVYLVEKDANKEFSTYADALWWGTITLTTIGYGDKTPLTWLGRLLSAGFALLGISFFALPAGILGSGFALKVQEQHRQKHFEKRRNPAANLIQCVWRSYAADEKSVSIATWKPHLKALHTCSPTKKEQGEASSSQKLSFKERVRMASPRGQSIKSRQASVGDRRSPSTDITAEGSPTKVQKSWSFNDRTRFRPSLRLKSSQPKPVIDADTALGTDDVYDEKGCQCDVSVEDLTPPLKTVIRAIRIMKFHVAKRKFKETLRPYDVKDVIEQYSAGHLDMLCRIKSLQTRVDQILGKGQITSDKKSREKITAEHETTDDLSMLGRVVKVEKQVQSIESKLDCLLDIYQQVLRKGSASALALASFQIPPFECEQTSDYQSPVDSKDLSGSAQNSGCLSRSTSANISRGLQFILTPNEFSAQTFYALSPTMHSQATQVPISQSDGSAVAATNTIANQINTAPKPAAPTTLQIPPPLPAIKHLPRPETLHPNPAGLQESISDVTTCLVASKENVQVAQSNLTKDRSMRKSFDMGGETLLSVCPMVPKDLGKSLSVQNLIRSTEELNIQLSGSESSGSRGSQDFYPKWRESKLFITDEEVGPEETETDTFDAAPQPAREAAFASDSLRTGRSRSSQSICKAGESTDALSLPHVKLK
Data set [10] can be described thus: Photostability of compound in pH 7.4 buffer assessed as compound degradation at 100 ug/ml incubated for 2 hrs under natural solar light-irradiation by HPLC analysis relative to control. The gist of the method: (§3)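 DMSO solutions diluted in pH 7.4 buffer, held in 1 cm quartz cells and exposed to natural daylight. Light-shielded controls kept at 37°C in foil. Aliquots drawn at set intervals and parent compound loss measured by UHPLC: C18 column, 0.1% TFA water/acetonitrile gradient, 45°C, detection at 254 nm.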

Data set [11] can be described thus: Photostability of compound in pH 7.4 buffer assessed as compound degradation at 100 ug/ml incubated for 4 hrs under natural solar light-irradiation by HPLC analysis relative to control. The gist of the method: as §3
For data set [12], the target named is T1, Potassium voltage-gated channel subfamily KQT member 2. As to the kind of experiment: Activation of human Kv7.2 expressed in CHO cells assessed as current amplitude at 10 uM measured after 200 secs upon drug wash-out at holding potential of -40 mV by whole cell patch clamp electrophysiology assay. Format: cell-based.
The subject of a further data set is NAT (phase 2 metabolism). As to the kind of experiment: Drug metabolism in human liver S9 fractions assessed as assessed as NAT-mediated phase 2 metabolism at 1 mM preincubated for 5 mins followed by NADPH addition and measured after 60 mins by RP-UHPLC-DAD analysis relative to control. Format: ADME, subcellular. The conditions noted are these: read-out: Drug metabolism. The essentials:
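Compound (2 μL of 1 mM stock) in 100 mM phosphate buffer pH 7.4 with pooled human liver S9, preincubated 5 min, then NADPH added, 37°C for 60 min. For UGT: 5 mM UDPGA, alamethicin, 1 mM MgCl added; for NAT: 2 mM DTT, sulfamethazine, 4.5 mM acetyl DL-carnitine, 0.1 U/mL carnitine acetyltransferase. Stopped with ice-cold methanol; RP-UHPLC-DAD; % turnover = 100 − (60 min/0 min concentration × 100).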

The structures appear in SMILES notation. Activity calls are given as the source filed them. No cut-off for these calls is given here.

T1 sequence (O43526 whole entry, the tested form may be a part): as the sequence (O43526 whole entry W236L) above, with L236W counted along it

On to `CCCCCCC(=O)Nc1ccc2c(ccn2Cc2ccc(C(F)(F)F)cc2)c1`, for which the outcome in [1], in [2], in data set [3] and in data set [6] was Active. Further, the V1/2 in [4] was -38.2 mV. Further, the outcome in data set [5] and in data set [12] was inactive. Besides, the values for the Activity in [7], in data set [8] and in [9] were -29.5 mV, -26.2 mV and -25.6 mV, respectively. Moreover, the values for the Drug degradation in [10] and in data set [11] were 1.36% and 5.82%, respectively.
`CCOC(=O)Nc1ccc(NCc2ccc(F)cc2)cc1N` [EZOGABINE]: the Ratio in [1] was determined as 6. Moreover, the result in data set [3] and in [5] was inactive. In [4], the V1/2 was -24.4 mV. The outcome in data set [6] was Active. Also, the Activity in data set [7] is -25.4 mV; in data set [8], -39.9 mV; in [9] it was -21.95 mV. Moreover, the results for the Drug degradation in [10] and in data set [11] were 9.65% and 25.2%, respectively. For the same compound, the metabolised at 1 h, 1000 µM with NAT (phase 2 metabolism) is 3.41%.
Take `CC(C)(C)CC(=O)Nc1ccc2c(ccn2Cc2ccc(C(F)(F)F)cc2)c1`: the outcome in [1], in data set [2] and in data set [6] was Active. For the same compound, the result in data set [5] and in [12] was inactive. Moreover, the Activity in [7] is -30 mV; in data set [8], -21.4 mV; in data set [9], -19.7 mV. In addition, the Drug degradation worked out at 0.96% in data set [10] and 6.62% in [11]. For the same compound, the metabolised at 1 h, 1000 µM in the data set with NAT (phase 2 metabolism) came to 12.7%.

(Values after ChEMBL document CHEMBL4402547, “Synthesis and Pharmacological Characterization of Conformationally Restricted Retigabine Analogues as Novel Neuronal Kv7 Channel Activators” (J Med Chem, 2020).)
